From ChEMBL document CHEMBL1938254, “Semisynthetic neoboutomellerone derivatives as ubiquitin-proteasome pathway inhibitors” (Bioorg Med Chem, 2012)

How the values were obtained:
Type in all cases: cell-based
[1] = tested on: DLD-1; test: Inhibition of 20S proteasome in human DLD1 cells transfected with 4Ub-Luc gene assessed as bioluminescence induction factor at 1 uM after 8 hrs by luciferase reporter gene assay relative to epoxomicin
Method in brief: (§1)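 Stably transfected DLD-1 cells expressing 4Ub-Luc reporter, cultured in MEM with 5% heat-inactivated serum. Seeded at 10⁴ cells/well and treated with compound or solvent for 8 h. Luciferase activity in lysates read by luminometer. Induction factor = signal of treated over untreated cells, normalised to epoxomicin at 10^-7 M run in parallel (set to 100). IF ≥10 counted active.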

[2] = tested on: DLD-1; test: Inhibition of 20S proteasome activity in human DLD1 cells transfected with 4Ub-Luc gene assessed as bioluminescence induction factor at 10 uM after 8 hrs by luciferase reporter gene assay relative to epoxomicin; method in brief: as §1
[3] = tested on: DLD-1; test: Inhibition of 20S proteasome in human DLD1 cells transfected with 4Ub-Luc gene assessed as bioluminescence induction factor at 5 uM after 8 hrs by luciferase reporter gene assay relative to epoxomicin; method in brief: as §1
[4] = Inhibition of chymotrypsin-like activity of 20S proteasome in human DLD1 cells transfected with 4Ub-Luc gene using Succinyl-Leu-Leu-Val-Tyr-AMC as substrate after 6 hrs by spectrofluorometric analysis; conditions: dld-1
Method in brief: (§2)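 DLD-1 4Ub-Luc cells seeded at 10⁴ cells/well, exposed to compound or solvent for 6 h, then 30 min in reaction buffer (30 mM Tris–HCl pH 7.5, 1 mM ATP). Chymotrypsin-like and PGPH activities read with specific fluorogenic substrates.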

[5] = Inhibition of peptide-glutamyl-peptide-hydrolyzing activity of 20S proteasome in human DLD1 cells transfected with 4Ub-Luc gene using Z-Leu-Leu-Glu-AMC as substrate after 6 hrs by spectrofluorometric analysis; conditions: dld-1; method in brief: as §2

IC50 [4] [µM] | IC50 [5] [µM] | Structure (SMILES) | fold change (FC) [1] | fold change (FC) [2] | fold change (FC) [3]
 |  | CC(=O)O[C@H]1C[C@@]2(C)[C@@H]3CC[C@H]4[C@H](C)/C(=N/OCc5ccccc5)C=C[C@@]45C[C@@]35CC[C@]2(C)[C@H]1[C@H](C)[C@@H](OC(C)=O)C(=O)C(CNOCc1ccccc1)[C@@H](C)CO (stereo not given in full) | 0.9 | 0.9 | 0.9
 |  | CONCC(C(=O)[C@H](OC(C)=O)[C@@H](C)[C@H]1[C@@H](OC(C)=O)C[C@@]2(C)[C@@H]3CC[C@H]4[C@H](C)C(=O)C=C[C@@]45C[C@@]35CC[C@]12C)[C@@H](C)CO (stereo not given in full) | 1.1 | 4.9 | 1.2
 |  | CC(=O)O[C@H]1C[C@@]2(C)[C@@H]3CC[C@H]4[C@H](C)C(=O)C=C[C@@]45C[C@@]35CC[C@]2(C)[C@H]1[C@H](C)C=O |  | 3 | 1.3
17 | 22 | C=C(C(=O)[C@H](O)[C@@H](C)[C@H]1[C@@H](OC(C)=O)C[C@@]2(C)[C@@H]3CC[C@H]4[C@H](C)C(=O)C=C[C@@]45C[C@@]35CC[C@]12C)[C@@H](C)COC(=O)CN(C)C [listing 1 of 2 here] |  |  | 
 |  | C=C(C(=O)[C@H](OC(C)=O)[C@@H](C)[C@H]1[C@@H](OC(C)=O)C[C@@]2(C)[C@@H]3CC[C@H]4[C@H](C)C(=O)C=C[C@@]45C[C@@]35CC[C@]12C)[C@@H](C)COS(=O)(=O)O | 1.4 | 1.6 | 1.4
 |  | C=C(C(=O)[C@H](OC(C)=O)[C@@H](C)[C@H]1[C@@H](OC(C)=O)C[C@@]2(C)[C@@H]3CC[C@H]4[C@H](C)C(=O)C=C[C@@]45C[C@@]35CC[C@]12C)[C@@H](C)CO[C@@]1(C)O[C@@H]2O[C@@H](COC(C)=O)[C@H](OC(C)=O)[C@@H](OC(C)=O)[C@@H]2O1 | 2 | 48 | 59
 |  | C=C(C(=O)[C@H](OC(C)=O)[C@@H](C)[C@H]1[C@@H](OC(C)=O)C[C@@]2(C)[C@@H]3CC[C@H]4[C@H](C)C(=O)C=C[C@@]45C[C@@]35CC[C@]12C)[C@@H](C)C=O | 1 | 31 | 70
 |  | C=C(C(=O)[C@H](OC(=O)CCC(=O)O)[C@@H](C)[C@H]1[C@@H](OC(C)=O)C[C@@]2(C)[C@@H]3CC[C@H]4[C@H](C)C(=O)C=C[C@@]45C[C@@]35CC[C@]12C)[C@@H](C)COC(=O)CCC(=O)O | 1.2 | 1.2 | 1.1
 |  | C=C(C(=O)[C@H](O)[C@@H](C)[C@H]1[C@@H](OC(C)=O)C[C@@]2(C)[C@@H]3CC[C@H]4[C@H](C)C(=O)CC[C@@]45C[C@@]35CC[C@]12C)[C@@H](C)CO | 1.2 | 77 | 10
 |  | C=C(C(=O)[C@H](OC(C)=O)[C@@H](C)[C@H]1[C@@H](OC(C)=O)C[C@@]2(C)[C@@H]3CC[C@H]4[C@H](C)C(=O)C=C[C@@]45C[C@@]35CC[C@]12C)[C@@H](C)CN1C(=O)CN(CCCN(CCCCN(CCCNC(=O)OC(C)(C)C)C(=O)OC(C)(C)C)C(=O)OC(C)(C)C)C1=O | 1 | 37 | 30
 |  | C=C(C(=O)[C@H](OC(C)=O)[C@@H](C)[C@H]1[C@@H](OC(C)=O)C[C@@]2(C)[C@@H]3CC[C@H]4[C@H](C)C(=O)C=C[C@@]45C[C@@]35CC[C@]12C)[C@@H](C)COC(=O)CP(=O)(O)O | 1.1 | 1.4 | 1.1
 |  | C=C(C(=O)[C@H](O)[C@@H](C)[C@H]1[C@@H](OC(C)=O)C[C@@]2(C)[C@@H]3CC[C@H]4[C@H](C)C(=O)C=C[C@@]45C[C@@]35CC[C@]12C)[C@@H](C)COS(=O)(=O)O | 0.9 | 0.9 | 0.8
 |  | C=C(C(=O)[C@H](OC(C)=O)[C@@H](C)[C@H]1[C@@H](OC(C)=O)C[C@@]2(C)[C@@H]3CC[C@H]4[C@H](C)C(=O)C=C[C@@]45C[C@@]35CC[C@]12C)[C@H](C)CO | 1.1 | 88 | 51
 |  | C=C(C(=O)[C@H](OC(C)=O)[C@@H](C)[C@H]1[C@@H](OC(C)=O)C[C@@]2(C)[C@@H]3CC[C@H]4[C@H](C)C(=O)C=C[C@@]45C[C@@]35CC[C@]12C)[C@@H](C)COC(=O)CNCCCNCCCCNCCCN | 1.1 | 11 | 1.4
 |  | CO/N=C1/C=C[C@]23C[C@]24CC[C@]2(C)[C@@H]([C@H](C)[C@@H](OC(C)=O)C(=O)C(CNOC)[C@@H](C)CO)[C@@H](OC(C)=O)C[C@@]2(C)[C@@H]4CC[C@H]3[C@@H]1C (stereo not given in full) | 1 | 0.6 | 0.7
 |  | C=C(C(=O)[C@H](OC(C)=O)[C@@H](C)[C@H]1[C@@H](OC(C)=O)C[C@@]2(C)[C@@H]3CC[C@H]4[C@H](C)C(=O)C=C[C@@]45C[C@@]35CC[C@]12C)[C@@H](C)COC(=O)CN | 1.4 | 56 | 76
 |  | C=C(C(=O)[C@H](OC(C)=O)[C@@H](C)[C@H]1[C@@H](OC(C)=O)C[C@@]2(C)[C@@H]3CC[C@H]4[C@H](C)C(=O)C(O)C(O)[C@@]45C[C@@]35CC[C@]12C)[C@@H](C)COCC(O)CO (stereo not given in full) | 1.1 | 48 | 32
> 1000 | > 1000 | C=C(C(=O)[C@H](OC(C)=O)[C@@H](C)[C@H]1[C@@H](OC(C)=O)C[C@@]2(C)[C@@H]3C[C@@H](O)[C@H]4[C@H](C)C(=O)C=C[C@@]45C[C@@]35CC[C@]12C)[C@@H](C)CO | 5.1 |  | 31
 |  | C=C(C(=O)[C@H](OC(C)=O)[C@@H](C)[C@H]1[C@@H](OC(C)=O)C[C@@]2(C)[C@@H]3CC[C@H]4[C@H](C)C(=O)C=C[C@@]45C[C@@]35CC[C@]12CO)[C@@H](C)CO | 1.2 | 1.1 | 12
 |  | C=C(C(=O)[C@H](OC(C)=O)[C@@H](C)[C@H]1[C@@H](OC(C)=O)C[C@@]2(C)[C@@H]3CC[C@H]4[C@H](C)C(=O)C=C[C@@]45C[C@@]35CC[C@]12C)[C@@H](C)C(=O)O | 1 | 16 | 1.4
 |  | C=C(C(=O)[C@H](OC(C)=O)[C@@H](C)[C@H]1[C@@H](OC(C)=O)C[C@@]2(C)[C@@H]3CC[C@H]4[C@H](C)C(=O)C[C@H](O)[C@@]45C[C@@]35CC[C@]12C)[C@@H](C)CO | 1.6 | 74 | 11
19 | 23 | C=C(C(=O)[C@H](O)[C@@H](C)[C@H]1[C@@H](OC(C)=O)C[C@@]2(C)[C@@H]3CC[C@H]4[C@H](C)C(=O)C=C[C@@]45C[C@@]35CC[C@]12C)[C@@H](C)COC(=O)CN(C)C [listing 2 of 2 here] |  |  | 
> 1000 | > 1000 | C=C(C(=O)[C@H](O)[C@@H](C)[C@H]1[C@@H](OC(C)=O)C[C@@]2(C)[C@@H]3C[C@@H](O)[C@H]4[C@H](C)C(=O)C=C[C@@]45C[C@@]35CC[C@]12C)[C@@H](C)CO | 1.1 |  | 35

Structure (SMILES) | IC50 [4] [µM] | IC50 [5] [µM] | fold change (FC) [1] | fold change (FC) [2] | fold change (FC) [3]
C=C(C(=O)[C@H](O)[C@@H](C)[C@H]1[C@@H](OC(C)=O)C[C@@]2(C)[C@@H]3CC[C@H]4[C@H](C)C(=O)C=C[C@@]45C[C@@]35CC[C@]12C)[C@@H](C)COC(=O)N1CCN(C)CC1 | 12 | 12 |  |  | 
